In ChEMBL document CHEMBL1772948, “Chemistry and biology of macrolide antiparasitic agents” (J Med Chem, 2011):
Values after ≈ are worked out from the molar mass of the structure shown. Active and inactive are the calls of the source. No cut-off for these calls is given here.

How the values were obtained:
Toxoplasma gondii [1] = test: Antiparasitic activity against yellow fluorescent protein expressing Toxoplasma gondii 2F-1 treated immediately after infection for 48 hrs followed by reinoculated into fresh HFF monolayers measured after 48 hrs; type: functional, organism-based; conditions: 2F-1, 48 h
How it was run: (§1)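 Two-cycle protocol in HFF at 37 °C, 5% CO2, DMEM with 10% FBS. "0h": compound added with parasites, 48 h. "6h": parasites pre-incubated 6 h, uninvaded parasites removed, fresh medium with compound added, 42 h. Released tachyzoites were then harvested, purified and inoculated into fresh HFF without compound for the 2nd cycle. At least triplicate.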

Toxoplasma gondii [2] = test: Antiparasitic activity against yellow fluorescent protein expressing Toxoplasma gondii 2F-1 infected in HFF treated 6 hrs after infection measured after 48 hrs; type: functional, organism-based
Toxoplasma gondii [3] = test: Antiparasitic activity against green fluorescent protein expressing […] deficient Toxoplasma gondii RH infected in HFF assessed as decrease in density of parasitophorous vacuoles at 10 uM treated immediately after infection measured after 24 hrs by microscopic analysis; type: functional, organism-based
How it was run: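 GFP T. gondii RHΔhxgprt in HFF, compound (10 μM) added either with the inoculum ("0h") or after 6 h pre-infection and washing ("6h"); vacuoles per microscope field scored at 24 h, at least 20 random fields from each of three experiments.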

Bacillus subtilis = test: Antibacterial activity against Bacillus subtilis; type: functional
HFF = test: Cytotoxicity against HFF after 48 hrs by MTS assay; type: cell-based; conditions: human
How it was run: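 Low-passage HFF seeded in 96-well plates and incubated 24h at 37 °C, then exposed to varying macrolide concentrations for 2 days; medium replaced with fresh medium plus MTS, 4h at 37 °C, absorbance 490 nm; CC50 = dose reducing viability by 50%.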

Toxoplasma gondii [4] = test: Antiparasitic activity against yellow fluorescent protein expressing Toxoplasma gondii 2F-1 infected in HFF treated immediately after infection measured after 48 hrs; type: functional, organism-based; conditions: 2F-1, 48 h
Toxoplasma gondii [5] = test: Antiparasitic activity against yellow fluorescent protein expressing Toxoplasma gondii 2F-1 treated 6 hrs after infection for 42 hrs followed by reinoculated into fresh HFF monolayers measured after 48 hrs; type: functional, organism-based; how it was run: as §1
Toxoplasma gondii [6] = test: Antiparasitic activity against Toxoplasma gondii 2F-1 expressing yellow fluorescent protein infected in HFF after 4 days; type: functional, organism-based; conditions: 2F-1, 96 h
Toxoplasma gondii [7] = test: (§2) Antiparasitic activity against clindamycin-resistant Toxoplasma gondii 4 infected in HFF assessed as reduction of ycf24/UPRT genes copy number ratio at 5 uM treated for 48 hrs after 6 hrs infection followed by reinoculated into fresh HFF monolayers measured after 48 hrs by RT-PCR analysis; type: functional, organism-based
Toxoplasma gondii [8] = test: (§3) Antiparasitic activity against clindamycin-resistant Toxoplasma gondii 4 infected in HFF assessed as reduction of ycf24/UPRT genes copy number ratio at 5 uM treated for 48 hrs immediately after infection followed by reinoculated into fresh HFF monolayers measured after 48 hrs by RT-PCR analysis; type: functional, organism-based
How it was run: (§4)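 Tachyzoites were seeded on confluent HFF in 6-well plates at 2×10^5 per well, in DMEM with 10% FBS and 1% PS at 37 °C, 5% CO2. Compound was added together with the parasite inoculum, and cultures ran 48 h. Harvested tachyzoites were reinoculated into fresh HFF without drug for a second cycle. Parasites were pelleted by centrifugation and the plastid ycf24 to nuclear UPRT copy ratio was read by qPCR (40 cycles, 94 °C 3 s / 60 °C 30 s). At least triplicate.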

Toxoplasma gondii [9] = test: as §2, with “against green fluorescent protein expressing […] deficient” for “against clindamycin-resistant”, “gondii RH” for “gondii 4”; type: functional, organism-based
How it was run: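 HFF monolayers infected with RHΔhxgprt (or Clin^R-4) in 6-well plates; after 6 h medium changed and compound present 42 h; at 48 h parasites reinoculated into fresh HFF for 48 h without compound; parasites pelleted at 2,000 rpm 10 min; qPCR (94 °C 20 s, then 40 cycles 94 °C 3 s/60 °C 30 s) plastid ycf24 vs nuclear UPRT copy ratio.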

Toxoplasma gondii [10] = test: as §3, with “against green fluorescent protein expressing […] deficient” for “against clindamycin-resistant”, “gondii RH” for “gondii 4”; type: functional, organism-based; how it was run: as §4
Toxoplasma gondii [11] = test: as §3, with “against green fluorescent protein expressing […] deficient” for “against clindamycin-resistant”, “gondii RH” for “gondii 4”, “at 1” for “at 5”; type: functional
How it was run: as §4, with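 “CO2.” for “CO2. Compound was added together with the parasite inoculum, and cultures ran 48 h.”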

Toxoplasma gondii [12] = test: (§5) Antiparasitic activity against clindamycin-resistant Toxoplasma gondii 4 infected in HFF assessed as reduction of ycf24/UPRT genes copy number ratio at 1 uM treated for 48 hrs after 6 hrs infection followed by reinoculated into fresh HFF monolayers measured after 48 hrs by RT-PCR analysis; type: functional
Toxoplasma gondii [13] = test: as §5, with “against green fluorescent protein expressing hwgprt deficient” for “against clindamycin-resistant”, “gondii RH” for “gondii 4”; type: functional
Toxoplasma gondii [14] = test: Antiparasitic activity against clindamycin-resistant Toxoplasma gondii 4 infected in HFF assessed as reduction of ycf24/UPRT genes copy number ratio at 1 uM treated for 48 hrs immediately after infection followed by reinoculated into fresh HFF monolayers measured after 48 hrs by RT-PCR analysis; type: functional
How it was run: as §4, with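 “CO2.” for “CO2. Compound was added together with the parasite inoculum, and cultures ran 48 h.”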

Row | Compound | IC50 (Toxoplasma gondii [1]) [µM] | IC50 (Toxoplasma gondii [2]) [µM] | MIC (Bacillus subtilis) [µM] | CC50 (HFF) [µM] | IC50 (Toxoplasma gondii [4]) [µM] | IC50 (Toxoplasma gondii [5]) [µM] | IC50 (Toxoplasma gondii [6]) [µM] | other results
1 | CC[C@H]1OC(=O)[C@H](C)[C@@H](O[C@H]2C[C@@](C)(OC)[C@@H](O)[C@H](C)O2)[C@H](C)[C@@H](O[C@@H]2O[C@H](C)C[C@H](N(C)C)[C@H]2O)[C@](C)(O)C[C@@H](C)CN(Cc2ccc(F)cc2)[C@H](C)[C@@H](O)[C@]1(C)O | 0.5 | 9 | 0.3 (≈ 0.253 µg/mL) | 31 | 6 | 0.7 |  | Activity (Toxoplasma gondii [3]): Active
2 | CC[C@H]1OC(=O)[C@H](C)[C@@H](O[C@H]2C[C@@](C)(OC)[C@@H](O)[C@H](C)O2)[C@H](C)[C@@H](O[C@@H]2O[C@H](C)C[C@H](N(C)C)[C@H]2O)[C@](C)(O)C[C@@H](C)CN(CCCc2ccccc2)[C@H](C)[C@@H](O)[C@]1(C)O | 0.6 | 8 | 0.6 (≈ 0.512 µg/mL) | 33 | 4 | 0.6 |  | Activity (Toxoplasma gondii [3]): Active
3 | CCNC(=O)N1C[C@H](C)C[C@@](C)(OC)[C@H](O[C@@H]2O[C@H](C)C[C@H](N(C)C)[C@H]2O)[C@@H](C)[C@H](O[C@H]2C[C@@](C)(OC)[C@@H](O)[C@H](C)O2)[C@@H](C)C(=O)O[C@H](CC)[C@@](C)(O)[C@H](O)[C@H]1C |  |  | 10 (≈ 8.2 µg/mL) | 409 |  |  | 59 | 
4 | SPIRAMYCIN |  |  |  |  |  |  |  | Ratio (Toxoplasma gondii [7]): 3; Ratio (Toxoplasma gondii [8]): 8; Ratio (Toxoplasma gondii [9]): 5; Ratio (Toxoplasma gondii [10]): 8
5 | CC[C@H]1OC(=O)[C@H](C)[C@@H](O[C@H]2C[C@@](C)(OC)[C@@H](O)[C@H](C)O2)[C@H](C)[C@@H](O[C@@H]2O[C@H](C)C[C@H](N(C)C)[C@H]2O)[C@](C)(OC)C[C@@H](C)CN(Cc2ccccc2)[C@H](C)[C@@H](O)[C@]1(C)O | 5 | 10 | 0.3 (≈ 0.252 µg/mL) | 13 | 7 | 4 | 2 | 
6 | CC[C@H]1OC(=O)[C@H](C)[C@@H](O[C@H]2C[C@@](C)(OC)[C@@H](O)[C@H](C)O2)[C@H](C)[C@@H](O[C@@H]2O[C@H](C)C[C@H](N(C)C)[C@H]2O)[C@](C)(O)C[C@@H](C)CN(C(=O)NCc2ccccc2)[C@H](C)[C@@H](O)[C@]1(C)O |  |  | 1.2 (≈ 1.04 µg/mL) | 222 |  |  | 12 | 
7 | CC[C@H]1OC(=O)[C@H](C)[C@@H](O[C@H]2C[C@@](C)(OC)[C@@H](O)[C@H](C)O2)[C@H](C)[C@@H](O[C@@H]2O[C@H](C)C[C@H](N(C)C)[C@H]2O)[C@](C)(O)C[C@@H](C)CN(Cc2ccc(C)cc2)[C@H](C)[C@@H](O)[C@]1(C)O | 0.6 | 9 | 0.3 (≈ 0.252 µg/mL) | 38 | 5 | 0.7 |  | Activity (Toxoplasma gondii [3]): Active
8 | CC[C@H]1OC(=O)[C@H](C)[C@@H](O[C@H]2C[C@@](C)(OC)[C@@H](O)[C@H](C)O2)[C@H](C)[C@@H](O[C@@H]2O[C@H](C)C[C@H](N(C)C)[C@H]2O)[C@](C)(OC)C[C@@H](C)CN(C)[C@H](C)[C@@H](O)[C@]1(C)O |  |  | 5 (≈ 3.82 µg/mL) | 454 |  |  | 89 | 
9 | CC[C@H]1OC(=O)[C@H](C)[C@@H](O[C@H]2C[C@@](C)(OC)[C@@H](O)[C@H](C)O2)[C@H](C)[C@@H](O[C@@H]2O[C@H](C)C[C@H](N(C)C)[C@H]2O)[C@](C)(O)C[C@@H](C)/C(=N\OCc2ccccc2)[C@H](C)[C@@H](O)[C@]1(C)O |  |  | 0.04 (≈ 0.0336 µg/mL) | 3 |  |  | 1.4 | 
10 | CCNC(=O)N1C[C@H](C)C[C@@](C)(O)[C@H](O[C@@H]2O[C@H](C)C[C@H](N(C)C)[C@H]2O)[C@@H](C)[C@H](O[C@H]2C[C@@](C)(OC)[C@@H](O)[C@H](C)O2)[C@@H](C)C(=O)O[C@H](CC)[C@@](C)(O)[C@H](O)[C@H]1C |  |  | 10 (≈ 8.06 µg/mL) | 480 |  |  | 85 | 
11 | CCCO/N=C1\[C@H](C)C[C@@](C)(O)[C@H](O[C@@H]2O[C@H](C)C[C@H](N(C)C)[C@H]2O)[C@@H](C)[C@H](O[C@H]2C[C@@](C)(OC)[C@@H](O)[C@H](C)O2)[C@@H](C)C(=O)O[C@H](CC)[C@@](C)(O)[C@H](O)[C@H]1C |  |  | 0.04 (≈ 0.0316 µg/mL) | 7 |  |  | 1.6 | 
12 | CC[C@H]1OC(=O)[C@H](C)[C@@H](O[C@H]2C[C@@](C)(OC)[C@@H](O)[C@H](C)O2)[C@H](C)[C@@H](O[C@@H]2O[C@H](C)C[C@H](N(C)C)[C@H]2O)[C@](C)(OC)C[C@@H](C)CN[C@H](C)[C@@H](O)[C@]1(C)O |  |  | 2.5 (≈ 1.87 µg/mL) | 460 |  |  | 106 | 
13 | CCc1nc(N)nc(N)c1-c1ccc(Cl)cc1 [PYRIMETHAMINE] |  |  |  |  |  |  |  | Ratio (Toxoplasma gondii [11]): 29; Ratio (Toxoplasma gondii [12]): 23; Ratio (Toxoplasma gondii [13]): 22; Ratio (Toxoplasma gondii [14]): 27
14 | C=CCO/N=C1\[C@H](C)C[C@@](C)(O)[C@H](O[C@@H]2O[C@H](C)C[C@H](N(C)C)[C@H]2O)[C@@H](C)[C@H](O[C@H]2C[C@@](C)(OC)[C@@H](O)[C@H](C)O2)[C@@H](C)C(=O)O[C@H](CC)[C@@](C)(O)[C@H](O)[C@H]1C |  |  | 0.04 (≈ 0.0316 µg/mL) | 16 |  |  | 2.7 | 
15 | CC[C@H]1OC(=O)[C@H](C)[C@@H](O[C@H]2C[C@@](C)(OC)[C@@H](O)[C@H](C)O2)[C@H](C)[C@@H](O[C@@H]2O[C@H](C)C[C@H](N(C)C)[C@H]2O)[C@](C)(O)C[C@@H](C)CN(CC2CCCCC2)[C@H](C)[C@@H](O)[C@]1(C)O | 0.6 | 12 | 0.3 (≈ 0.249 µg/mL) | 36 | 7 | 0.6 |  | Activity (Toxoplasma gondii [3]): Active
16 | C=CCO[C@]1(C)C[C@@H](C)CN(CC=C)[C@H](C)[C@@H](O)[C@](C)(O)[C@@H](CC)OC(=O)[C@H](C)[C@@H](O[C@H]2C[C@@](C)(OC)[C@@H](O)[C@H](C)O2)[C@H](C)[C@H]1O[C@@H]1O[C@H](C)C[C@H](N(C)C)[C@H]1O |  |  | 5 (≈ 4.08 µg/mL) | 38 |  |  | 12 | 
17 | C=CCO[C@]1(C)C[C@@H](C)CN(Cc2ccccc2)[C@H](C)[C@@H](O)[C@](C)(O)[C@@H](CC)OC(=O)[C@H](C)[C@@H](O[C@H]2C[C@@](C)(OC)[C@@H](O)[C@H](C)O2)[C@H](C)[C@H]1O[C@@H]1O[C@H](C)C[C@H](N(C)C)[C@H]1O | 10 | > 10 | 6 (≈ 5.19 µg/mL) | 14 | 7 | > 10 | 5 | 
18 | CC[C@H]1OC(=O)[C@H](C)[C@@H](O[C@H]2C[C@@](C)(OC)[C@@H](O)[C@H](C)O2)[C@H](C)[C@@H](O[C@@H]2O[C@H](C)C[C@H](N(C)C)[C@H]2O)[C@](C)(O)C[C@@H](C)C(=O)[C@H](C)[C@@H](O)[C@]1(C)O [ERYTHROMYCIN] |  |  | 0.04 (≈ 0.0294 µg/mL) | 475 |  |  | 93 | 
